The text below walks through data of ChEMBL document CHEMBL3045126, “Antifungal activities of major tea leaf volatile constituents toward Colletorichum camelliae Massea” (2006).

Each structure is given as a SMILES string. In brackets after ≈: the same amount, converted by molar mass. A value given as a limit tells only on which side of the number the result lay.

Holding throughout (assay type): functional
Assay [1] has as its system Colletotrichum camelliae. Put plainly: Antifungal activity against Colletotrichum camelliae assessed as inhibition of mycelial growth measured after 5 days of cultivation. The following applies: 120 h. Put shortly:
(§1)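 Volatile constituents emulsified with emulsifier 0203-B (0.01% in medium) and mixed into PDA at 100, 500, 1000, 1500 or 2000 µg/mL in 9 cm plates. A 4 mm mycelial disk cut from a 4-day-old culture was placed centrally. Incubation was 5 days at 25 °C. Colony diameter was the mean of two readings. Inhibition = (C−T)×100/C against untreated and emulsifier controls. Three replicates.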

The subject of assay [2] is Colletotrichum camelliae. Description: Antifungal activity against Colletotrichum camelliae assessed as inhibition of mycelial growth at 1500 ug/mL measured after 5 days of cultivation. Particulars: 120 h, read-out: GI. An outline of the steps:
as §1

In assay [3] the test system is Colletotrichum camelliae. Put plainly: Antifungal activity against Colletotrichum camelliae assessed as inhibition of mycelial growth at 1000 ug/mL measured after 5 days of cultivation. Particulars: 120 h, read-out: GI. An outline of the steps: as §1
Assay [4] concerns Colletotrichum camelliae. Description: Antifungal activity against Colletotrichum camelliae assessed as inhibition of mycelial growth at 2000 ug/mL measured after 5 days of cultivation. The following applies: 120 h, read-out: GI. Put shortly: as §1
Assay [5] concerns Colletotrichum camelliae. Description: Antifungal activity against Colletotrichum camelliae assessed as inhibition of mycelial growth at 100 ug/mL measured after 5 days of cultivation. Particulars: 120 h, read-out: GI. An outline of the steps: as §1
Assay [6] concerns Colletotrichum camelliae. Description: Antifungal activity against Colletotrichum camelliae assessed as inhibition of mycelial growth at 500 ug/mL measured after 5 days of cultivation. Particulars: 120 h, read-out: GI. An outline of the steps:
as §1

The term MIC denotes the smallest concentration in the dilution series that meets the test's criterion for growth inhibition. Take `CC/C=C\CCO` [CIS-3-HEXENOL]: the MIC with Colletotrichum camelliae [1] was over 2120 µg/mL. For the same compound, the inhibition of growth at 1500 µg/mL in the assay on Colletotrichum camelliae [2] was found to be 74.1%. In addition, the inhibition of growth at 1000 µg/mL in the assay on Colletotrichum camelliae [3] was determined as 61.1%. Further, in the assay with Colletotrichum camelliae [4], the inhibition of growth at 2000 µg/mL was determined as 79.6%. The inhibition of growth at 100 µg/mL in the assay on Colletotrichum camelliae [5] came out at 42.6%. Besides, the inhibition of growth at 500 µg/mL with Colletotrichum camelliae [6] amounted to 44.4%.
With `OCc1ccccc1` [BENZYL ALCOHOL], the MIC in the assay on Colletotrichum camelliae [1] was 2600 µg/mL (≈ 24 mM). Moreover, in the assay on Colletotrichum camelliae [2], the inhibition of growth at 1500 µg/mL turned out to be 68.5%. The inhibition of growth at 1000 µg/mL in the assay on Colletotrichum camelliae [3] was determined as 61.1%. Also, in the assay on Colletotrichum camelliae [4], the inhibition of growth at 2000 µg/mL amounted to 83.3%. Also, in the assay on Colletotrichum camelliae [5], the inhibition of growth at 100 µg/mL was found to be 44.4%. In addition, the inhibition of growth at 500 µg/mL in the assay on Colletotrichum camelliae [6] amounted to 46.3%.
For the compound `COC(=O)c1ccccc1O` [METHYL SALICYLATE], in the assay with Colletotrichum camelliae [1], the MIC came to 1770 µg/mL (≈ 11.6 mM). For the same compound, the inhibition of growth at 1500 µg/mL in the assay on Colletotrichum camelliae [2] amounted to 100%. For the same compound, in the assay on Colletotrichum camelliae [3], the inhibition of growth at 1000 µg/mL was found to be 55.6%. The inhibition of growth at 2000 µg/mL in the assay with Colletotrichum camelliae [4] worked out at 100%. The inhibition of growth at 100 µg/mL with Colletotrichum camelliae [5] came out at 42.6%. In addition, the inhibition of growth at 500 µg/mL in the assay with Colletotrichum camelliae [6] was found to be 50%.
In the case of `C=CC(C)(O)CCC=C(C)C` (stereo not drawn) [LINALOOL], in the assay with Colletotrichum camelliae [1], the minimal inhibitory concentration (MIC) was determined as 1380 µg/mL (≈ 8.92 mM). Besides, the inhibition of growth at 1500 µg/mL in the assay on Colletotrichum camelliae [2] is 100%. Besides, the inhibition of growth at 1000 µg/mL in the assay on Colletotrichum camelliae [3] is 50%. Also, in the assay with Colletotrichum camelliae [4], the inhibition of growth at 2000 µg/mL came to 100%. For the same compound, in the assay with Colletotrichum camelliae [5], the inhibition of growth at 100 µg/mL is 37%. In addition, in the assay on Colletotrichum camelliae [6], the inhibition of growth at 500 µg/mL is 46.3%.
`C=C[C@]1(C)CC[C@H](C(C)(C)O)O1` [CIS-FURANOID]: the minimal inhibitory concentration (MIC) with Colletotrichum camelliae [1] was over 2380 µg/mL. The inhibition of growth at 1500 µg/mL in the assay with Colletotrichum camelliae [2] was 48.1%. Besides, in the assay on Colletotrichum camelliae [3], the inhibition of growth at 1000 µg/mL was found to be 44.4%. The inhibition of growth at 2000 µg/mL in the assay on Colletotrichum camelliae [4] is 57.4%. In addition, in the assay with Colletotrichum camelliae [5], the inhibition of growth at 100 µg/mL was 37%. The inhibition of growth at 500 µg/mL in the assay with Colletotrichum camelliae [6] amounted to 40.7%.
For `C=C[C@]1(C)CC[C@@H](C(C)(C)O)O1` [(E)-LINALOOL OXIDE], the minimum inhibitory concentration (MIC) in the assay on Colletotrichum camelliae [1] was over 2380 µg/mL. Further, the inhibition of growth at 1500 µg/mL with Colletotrichum camelliae [2] was determined as 48.1%. In addition, the inhibition of growth at 1000 µg/mL in the assay on Colletotrichum camelliae [3] was 44.4%. Also, the inhibition of growth at 2000 µg/mL in the assay on Colletotrichum camelliae [4] stood at 57.4%. Also, in the assay with Colletotrichum camelliae [5], the inhibition of growth at 100 µg/mL came out at 37%. For the same compound, the inhibition of growth at 500 µg/mL with Colletotrichum camelliae [6] turned out to be 40.7%.
As for `OCCc1ccccc1` [PHENYLETHYL ALCOHOL], the minimal inhibitory concentration (MIC) with Colletotrichum camelliae [1] was found to be 2040 µg/mL (≈ 16.7 mM). Also, the inhibition of growth at 1500 µg/mL in the assay with Colletotrichum camelliae [2] worked out at 85.2%. In addition, in the assay on Colletotrichum camelliae [3], the inhibition of growth at 1000 µg/mL was found to be 70.4%. Moreover, the inhibition of growth at 2000 µg/mL in the assay with Colletotrichum camelliae [4] turned out to be 92.6%. Besides, the inhibition of growth at 100 µg/mL with Colletotrichum camelliae [5] was found to be 51.9%. Also, in the assay with Colletotrichum camelliae [6], the inhibition of growth at 500 µg/mL is 46.3%.
With `CC(C)=CCC/C(C)=C/CO` [GERANIOL], in the assay with Colletotrichum camelliae [1], the minimum inhibitory concentration (MIC) worked out at 440 µg/mL (≈ 2.85 mM). For the same compound, in the assay on Colletotrichum camelliae [2], the inhibition of growth at 1500 µg/mL worked out at 100%. For the same compound, the inhibition of growth at 1000 µg/mL in the assay on Colletotrichum camelliae [3] was 100%. Further, the inhibition of growth at 2000 µg/mL in the assay on Colletotrichum camelliae [4] amounted to 100%. Besides, the inhibition of growth at 100 µg/mL with Colletotrichum camelliae [5] worked out at 58.1%. Moreover, the inhibition of growth at 500 µg/mL in the assay on Colletotrichum camelliae [6] was found to be 100%.
